In brackets after ≈: the same amount, converted by molar mass.

In general, Kp refers to tissue or fluid exposure divided by exposure in the circulation. For orientation: IC50 means the concentration needed to halve the response being measured. By half-life is commonly meant the time needed for the level to fall by half in the phase considered. The term clearance denotes a measure of how efficiently the substance is removed, as volume per time. For orientation: AUC(0-t) means the area under the concentration-time curve up to a stated or last time point. One may read the logD as lipophilicity at a set pH, counting ionised and neutral species. The term fraction unbound denotes the share of the substance not bound to proteins or other matrix. For orientation: Papp means the rate of passage across a membrane or cell layer, normalised by area and donor concentration. For orientation: inhibition in vivo means the change of the read-out against control, counted positive when it falls.

Data set [1] can be described thus: Metabolic intrinsic clearance in human hepatocytes assessed per million cells incubated for 2 hrs. The format is ADME, cell-based, Hepatocyte. As to conditions: read-out: CLH. In outline: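 Cryopreserved human hepatocytes incubated for 2 h. In vitro half-lives scaled to intrinsic clearance, expressed per 10^6 cells.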
Data set [2] can be described thus: Apparent volume of distribution at steady state in Wistar-Hannover rat plasma at 1 mg/kg, iv and measured up to 24 hrs by LC/MS-MS analysis. In kind it is ADME, organism-based. As to conditions: read-out: Vdss(app). In outline:
(§1)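 Male Wistar-Hannover rats (240–350 g) with jugular vein cannulas, dosed 1 mg/kg IV (2 mL/kg) or PO. IV vehicle was 10% DMSO/90% of 20% sulfobutylether-β-cyclodextrin in water, or 10% DMSO/30% PEG400/60% water. Plasma was analysed by LC-MS/MS. Parameters come from plasma concentration–time data, n = 2: Cmax observed directly, AUC0-24 by the linear trapezoidal rule, CL = IV dose/AUC, Vss = dose/(AUC × elimination rate constant).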

Data set [3] can be described thus: Ratio of drug uptake in Wistar-Hannover rat liver to plasma at 30 mg/kg, po after 6 hrs by LC/MS-MS analysis. In kind it is ADME, organism-based. The following applies: liver and plasma. In outline:
(§2)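 Male Wistar-Hannover rats (n = 2 or 3) dosed orally as a suspension in 0.5% methyl cellulose with 0.1% Tween 80. Plasma and liver sampled 6 h post-dose. Kp is total liver/plasma; Kpu,u uses unbound fractions from equilibrium dialysis of plasma and liver.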

The target in data set [4] is Acetyl-CoA carboxylase 1 (Homo sapiens, UniProt Q13085). Kind of data set: Inhibition of recombinant human ACC1 using acetyl coA as substrate incubated for 1 hr by transcreener fluorescence polarization assay. In outline: (§3)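 Recombinant human enzyme, Transcreener assay run per an earlier protocol. IC50 is the geometric mean of at least three replicates, also given as pIC50 ± SD.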

Data set [5] in a line: Half life in Wistar-Hannover rat plasma at 1 mg/kg, iv and measured up to 24 hrs by LC/MS-MS analysis. In kind it is ADME, organism-based. Summed up:
as §1

The nature of data set [6]: Ratio of drug uptake in Wistar-Hannover rat unbound liver to plasma concentration at 30 mg/kg, po after 6 hrs by LC/MS-MS analysis. In kind it is ADME, organism-based. The following applies: other tissue. Summed up: as §2
Data set [7] in a line: Clearance in Wistar-Hannover rat plasma at 1 mg/kg, iv and measured up to 24 hrs by LC/MS-MS analysis. In kind it is ADME, organism-based. Summed up: as §1
The nature of data set [8]: AUC (0 to 24 hrs) in Wistar-Hannover rat plasma at 1 mg/kg, iv and measured up to 24 hrs by LC/MS-MS analysis. In kind it is ADME, organism-based. The arrangement: route intravenous, dose 1 mg/kg, time <=24. Summed up: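 Male Wistar-Hannover rats (240–350 g) with jugular vein cannulas were given 1 mg/kg IV at 2 mL/kg. Vehicle, depending on compound, was 10% DMSO/90% of 20% sulfobutylether-β-cyclodextrin in water or 10% DMSO/30% PEG400/60% water. AUC0–24 came from plasma concentration–time data by the linear trapezoidal rule, averaged for n = 2. Lower detection limit was 1 ng/mL.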

The target of data set [9] is T1, Acetyl-CoA carboxylase 2 (Homo sapiens, UniProt O00763). Kind of data set: Inhibition of recombinant human ACC2 using acetyl coA as substrate incubated for 1 hr by transcreener fluorescence polarization assay. Summed up: as §3
(In general: Polarisation of emitted light reports the rotation of a fluorescent probe.)

Data set [10] in a line: Octanol-water partition coefficient, logD of compound at pH 7.4 at 0.5 to 2 mg incubated for 1 hr by HPLC based shake-flask method. In kind it is physicochemical. The following applies: dose 0.5-2 mg. In outline:
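Shake-flask octanol/water partition at pH 7.4.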

The species named for data set [11] is Rattus norvegicus. Briefly: Fraction unbound in rat plasma by equilibrium dialysis method. A general note: Equilibrium dialysis compares concentrations on both sides of a semipermeable membrane.
Data set [12] can be described thus: Apparent permeability in MCDKII-LE cells at 2 uM incubated for 30 mins. The format is ADME, cell-based, Canis lupus familiaris, MDCKII-LE. The following applies: dog, MDCK. Summed up:
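MDCK-LE (low-efflux) cell monolayers with a 30 min pre-incubation. Read-out is apparent passive permeability (Papp, 10^-6 cm/s).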

The nature of data set [13]: Fraction unbound in rat liver by equilibrium dialysis method.
The nature of data set [14]: Fraction unbound in monkey plasma by equilibrium dialysis method. The following applies: rhesus monkey. In kind it is ADME, cell-free, Macaca mulatta. In outline: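 Fraction unbound in plasma and liver tissue was determined by equilibrium dialysis.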
Data set [15] has as its target UDP-glucuronosyltransferase 2B15 (Homo sapiens, UniProt P54855). Kind of data set: Inhibition of UGT2B15 in human liver microsomes in presence of UDPGA by LC-MS/MS analysis. The format is ADME. In general terms: Liver microsomes are a subcellular fraction often used to study metabolism.
In data set [16] the target is UDP-glucuronosyltransferase 2B7 (Homo sapiens, UniProt P16662). Kind of data set: Inhibition of UGT2B7 in human liver microsomes incubated for 60 mins in presence of UDPGA by LC-MS/MS analysis. The format is ADME.
Data set [17] can be described thus: Fraction unbound in human plasma by equilibrium dialysis method. The format is ADME, cell-free.
The nature of data set [18]: Thermodynamic solubility of the compound at pH 6.5 after 24 hrs. The format is physicochemical. The following applies: buffer, read-out: Therm_solubility.
The target of data set [19] is Cytochrome P450 2C19 (Homo sapiens, UniProt P33261). Kind of data set: inhibition of CYP2C19 in human liver microsomes. In kind it is ADME.
Data set [20] in a line: Inhibition of DNL in Sprague-Dawley rat assessed as reduction in DNL level in liver at 300 mg/kg, po pretreated with one hr followed by [14C]-acetate treatment and measured after 1 hr relative to control. In kind it is functional. In outline: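 Sprague-Dawley rats given single oral doses of 0.03–300 mg/kg in 0.5% methyl cellulose vehicle, n = 16 per dose. Read-out is incorporation of 14C-acetate into lipids in liver, bone marrow and lung, measured at 2 h post-dose relative to vehicle. Data are mean ± SEM. EC50 is reported with a 95% confidence interval.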

For data set [21], the system named is CHO. Briefly: Genotoxicity in CHO cells by micronucleus test. The format is toxicity, cell-based, Cricetulus griseus. The following applies: chinese hamster. Summed up: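 In vitro micronucleus assay in Chinese hamster ovary or TK6 cells, run with and without metabolic activation by aroclor-induced rat liver S9 fraction plus NADPH.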
Data set [22] concerns the target OATP2B1 (Homo sapiens, UniProt O94956). Kind of data set: Substrate activity at human OATP2B1 stably expressed in HEK293 cells assessed as ratio of total to passive cellular uptake at 1 uM incubated for 0.5 to 4 mins by LC/MS-MS analysis. The format is cell-based. The following applies: HEK293 cells stably expressing human OATP2B1, time 0.5-4 min. In outline:
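HEK293 cells stably transfected with the transporter, plus wild-type cells, grown to confluence in DMEM with 10% heat-inactivated FBS and 5 µg/mL blasticidin. Washed with HBSS/20 mM HEPES, pH 7.4, then incubated with compound at 37 °C for 0.5–4.0 min. Cells washed ice-cold, lysed in MeOH for LC-MS/MS, uptake normalized to BCA protein. Ratio = transfected/wild-type uptake, averaged over time points.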

Data set [23] addresses T1, Acetyl-CoA carboxylase 2. Briefly: Uncompetitive inhibition of human ACC2 incubated for 15 mins in presence of ATP by Line weaver-Burk plot analysis. Summed up:
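Radioenzymatic assay with purified ACC isozymes, measuring [14C]-bicarbonate incorporation into [14C]-malonyl-CoA. Mode of inhibition taken from substrate concentration-dependence experiments varying ATP or carbonate. IC50 dose-response run at saturating ATP.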

Data set [24] in a line: Toxicity in cynomolgus monkey assessed as reduction in platelet count at 3 to 10 mg/kg, po after 14 days. The format is organism-based, Macaca fascicularis. As to conditions: in vivo, 336 h, dose 3-10 mg/kg, time 14 day.

T1 sequence (O00763 whole entry): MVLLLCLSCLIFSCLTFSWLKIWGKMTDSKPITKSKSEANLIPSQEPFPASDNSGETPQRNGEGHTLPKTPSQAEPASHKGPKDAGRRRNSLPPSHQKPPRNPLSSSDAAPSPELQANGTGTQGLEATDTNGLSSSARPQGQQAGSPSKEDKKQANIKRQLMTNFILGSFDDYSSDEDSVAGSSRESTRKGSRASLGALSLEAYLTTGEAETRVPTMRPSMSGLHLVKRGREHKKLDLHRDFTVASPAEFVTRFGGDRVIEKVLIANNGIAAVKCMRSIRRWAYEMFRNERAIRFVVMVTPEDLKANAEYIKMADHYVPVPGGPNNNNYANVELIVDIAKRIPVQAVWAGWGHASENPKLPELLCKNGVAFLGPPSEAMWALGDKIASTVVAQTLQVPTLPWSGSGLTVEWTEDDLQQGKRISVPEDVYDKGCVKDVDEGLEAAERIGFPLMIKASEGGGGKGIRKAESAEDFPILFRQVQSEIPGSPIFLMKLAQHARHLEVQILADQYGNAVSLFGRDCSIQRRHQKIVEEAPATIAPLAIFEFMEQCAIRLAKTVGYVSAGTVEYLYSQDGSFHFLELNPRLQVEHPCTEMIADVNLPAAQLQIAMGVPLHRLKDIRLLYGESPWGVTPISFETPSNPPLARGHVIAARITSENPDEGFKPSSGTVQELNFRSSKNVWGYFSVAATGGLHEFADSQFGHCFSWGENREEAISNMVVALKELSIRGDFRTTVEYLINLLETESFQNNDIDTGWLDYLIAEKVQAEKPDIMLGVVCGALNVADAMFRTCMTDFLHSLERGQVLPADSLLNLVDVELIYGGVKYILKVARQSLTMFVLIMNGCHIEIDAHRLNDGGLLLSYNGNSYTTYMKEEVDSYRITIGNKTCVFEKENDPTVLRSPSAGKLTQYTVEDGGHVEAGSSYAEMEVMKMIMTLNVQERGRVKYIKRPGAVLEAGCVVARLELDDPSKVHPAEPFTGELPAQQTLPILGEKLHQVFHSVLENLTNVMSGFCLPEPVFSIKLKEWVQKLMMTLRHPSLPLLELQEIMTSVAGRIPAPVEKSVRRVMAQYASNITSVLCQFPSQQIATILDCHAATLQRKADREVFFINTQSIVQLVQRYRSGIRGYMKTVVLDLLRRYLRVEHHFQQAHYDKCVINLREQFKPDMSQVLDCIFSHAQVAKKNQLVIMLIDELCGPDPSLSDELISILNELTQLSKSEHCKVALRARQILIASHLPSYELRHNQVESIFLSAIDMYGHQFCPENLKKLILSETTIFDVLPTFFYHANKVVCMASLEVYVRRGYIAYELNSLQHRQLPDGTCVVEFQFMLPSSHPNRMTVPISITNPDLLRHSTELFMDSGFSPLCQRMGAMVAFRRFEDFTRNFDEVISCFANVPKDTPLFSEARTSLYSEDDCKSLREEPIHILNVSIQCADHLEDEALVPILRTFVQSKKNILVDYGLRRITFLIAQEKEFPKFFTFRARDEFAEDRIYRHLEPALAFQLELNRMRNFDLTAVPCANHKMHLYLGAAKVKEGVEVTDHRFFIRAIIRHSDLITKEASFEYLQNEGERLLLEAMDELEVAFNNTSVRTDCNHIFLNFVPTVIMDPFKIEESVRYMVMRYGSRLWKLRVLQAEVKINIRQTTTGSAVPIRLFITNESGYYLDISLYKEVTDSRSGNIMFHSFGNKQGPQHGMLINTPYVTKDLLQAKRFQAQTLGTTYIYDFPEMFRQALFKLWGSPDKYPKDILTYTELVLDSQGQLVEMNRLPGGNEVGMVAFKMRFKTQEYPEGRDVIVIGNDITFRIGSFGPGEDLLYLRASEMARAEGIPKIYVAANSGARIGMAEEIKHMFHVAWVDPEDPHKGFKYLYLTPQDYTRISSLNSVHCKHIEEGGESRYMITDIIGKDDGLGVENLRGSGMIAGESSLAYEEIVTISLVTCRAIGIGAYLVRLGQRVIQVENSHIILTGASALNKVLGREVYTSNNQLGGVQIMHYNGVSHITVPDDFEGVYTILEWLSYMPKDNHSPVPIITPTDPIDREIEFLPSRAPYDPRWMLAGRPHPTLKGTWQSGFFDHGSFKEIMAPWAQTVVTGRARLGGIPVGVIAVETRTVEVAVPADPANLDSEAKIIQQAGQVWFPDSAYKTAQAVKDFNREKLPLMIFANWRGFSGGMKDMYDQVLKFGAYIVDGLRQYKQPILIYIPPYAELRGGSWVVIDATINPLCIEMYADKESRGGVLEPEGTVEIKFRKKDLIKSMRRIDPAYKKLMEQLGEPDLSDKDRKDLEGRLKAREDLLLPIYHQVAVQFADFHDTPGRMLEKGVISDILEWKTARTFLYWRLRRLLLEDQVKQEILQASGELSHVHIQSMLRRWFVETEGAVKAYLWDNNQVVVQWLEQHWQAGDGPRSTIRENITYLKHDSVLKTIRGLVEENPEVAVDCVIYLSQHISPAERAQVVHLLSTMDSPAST
Sequence of Cytochrome P450 2C19 (P33261 whole entry): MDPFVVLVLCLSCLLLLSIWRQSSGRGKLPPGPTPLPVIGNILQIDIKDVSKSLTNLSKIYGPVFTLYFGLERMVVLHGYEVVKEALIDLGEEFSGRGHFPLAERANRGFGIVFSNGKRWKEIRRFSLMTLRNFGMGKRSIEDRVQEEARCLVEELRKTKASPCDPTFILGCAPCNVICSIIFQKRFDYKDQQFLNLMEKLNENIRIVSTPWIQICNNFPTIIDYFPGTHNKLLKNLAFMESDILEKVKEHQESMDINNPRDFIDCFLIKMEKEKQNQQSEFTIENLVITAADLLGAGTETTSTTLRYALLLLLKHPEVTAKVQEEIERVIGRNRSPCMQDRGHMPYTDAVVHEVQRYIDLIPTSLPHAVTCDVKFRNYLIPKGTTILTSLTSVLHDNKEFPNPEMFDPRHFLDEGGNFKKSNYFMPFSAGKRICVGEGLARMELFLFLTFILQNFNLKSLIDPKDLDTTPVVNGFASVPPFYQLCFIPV
Sequence of UDP-glucuronosyltransferase 2B7 (P16662 whole entry): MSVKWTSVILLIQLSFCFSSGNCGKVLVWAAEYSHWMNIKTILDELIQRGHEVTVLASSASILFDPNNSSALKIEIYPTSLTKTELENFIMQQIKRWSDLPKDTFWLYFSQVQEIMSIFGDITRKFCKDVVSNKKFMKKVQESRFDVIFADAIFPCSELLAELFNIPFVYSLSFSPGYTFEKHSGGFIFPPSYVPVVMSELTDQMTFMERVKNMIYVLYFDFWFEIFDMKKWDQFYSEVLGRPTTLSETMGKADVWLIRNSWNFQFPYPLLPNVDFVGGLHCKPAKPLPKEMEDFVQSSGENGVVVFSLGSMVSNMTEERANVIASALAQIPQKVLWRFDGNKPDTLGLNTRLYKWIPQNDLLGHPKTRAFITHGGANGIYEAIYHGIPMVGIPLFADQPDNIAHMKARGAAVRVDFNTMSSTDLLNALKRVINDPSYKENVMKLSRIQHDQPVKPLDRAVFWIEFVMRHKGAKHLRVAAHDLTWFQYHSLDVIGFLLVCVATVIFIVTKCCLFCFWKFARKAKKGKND
Sequence of OATP2B1 (O94956 whole entry): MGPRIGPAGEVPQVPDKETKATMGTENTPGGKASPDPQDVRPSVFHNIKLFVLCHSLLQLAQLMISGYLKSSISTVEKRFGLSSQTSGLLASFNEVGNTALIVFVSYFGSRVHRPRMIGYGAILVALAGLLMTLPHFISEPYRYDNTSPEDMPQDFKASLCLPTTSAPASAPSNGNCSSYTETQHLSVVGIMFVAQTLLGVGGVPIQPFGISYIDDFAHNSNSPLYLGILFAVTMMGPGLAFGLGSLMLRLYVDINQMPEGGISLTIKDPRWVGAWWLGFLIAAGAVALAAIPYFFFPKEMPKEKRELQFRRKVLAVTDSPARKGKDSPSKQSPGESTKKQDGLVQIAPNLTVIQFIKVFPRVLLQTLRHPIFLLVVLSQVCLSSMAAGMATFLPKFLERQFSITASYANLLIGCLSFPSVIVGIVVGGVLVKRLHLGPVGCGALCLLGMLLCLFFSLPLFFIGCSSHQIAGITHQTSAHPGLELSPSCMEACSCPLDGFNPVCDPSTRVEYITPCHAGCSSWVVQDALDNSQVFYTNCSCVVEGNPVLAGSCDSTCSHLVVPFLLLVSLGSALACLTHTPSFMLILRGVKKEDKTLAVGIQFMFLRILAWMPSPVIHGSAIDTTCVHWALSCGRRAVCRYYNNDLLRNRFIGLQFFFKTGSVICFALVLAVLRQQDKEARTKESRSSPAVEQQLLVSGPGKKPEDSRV
Sequence of UDP-glucuronosyltransferase 2B15 (P54855 whole entry): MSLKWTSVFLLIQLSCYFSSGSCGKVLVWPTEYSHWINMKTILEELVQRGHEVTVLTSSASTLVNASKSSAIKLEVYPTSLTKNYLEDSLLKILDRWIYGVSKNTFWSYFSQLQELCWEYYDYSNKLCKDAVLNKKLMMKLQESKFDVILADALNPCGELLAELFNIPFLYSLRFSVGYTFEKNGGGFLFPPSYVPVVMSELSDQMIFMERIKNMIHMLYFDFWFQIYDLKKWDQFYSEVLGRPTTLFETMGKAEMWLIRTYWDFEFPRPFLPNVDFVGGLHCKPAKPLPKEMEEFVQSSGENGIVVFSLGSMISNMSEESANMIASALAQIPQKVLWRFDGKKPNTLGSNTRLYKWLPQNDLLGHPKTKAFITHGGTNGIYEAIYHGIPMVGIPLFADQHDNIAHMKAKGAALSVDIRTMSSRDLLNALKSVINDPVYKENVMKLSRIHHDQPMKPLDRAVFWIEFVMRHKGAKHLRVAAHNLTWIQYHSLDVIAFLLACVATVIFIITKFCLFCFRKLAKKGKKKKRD

For the molecule `COc1cc(C(=O)N2CCC3(CC2)CC(=O)c2nn(C(C)(C)C)cc2O3)cc(-c2ccc(C(=O)O)cc2)n1`, in [1], the hepatocyte CLint is under 3 µL/min/1e6 cells. Further, the Vd in [2] was 4.1 L/kg. The Kp at 6 h in data set [3] stood at 914. Also, the IC50 in [4] worked out at 22 nM; in data set [9], 13 nM. The same molecule gave a half-life in [5] of 3.5 h. Also, in data set [6], the Ratio was found to be 376. In addition, the clearance in [7] is 54.5 mL/min/kg. In addition, the AUC(0-t) in [8] was 299 ng·h/mL. Also, the logD at 1 h in data set [10] turned out to be 0.5. The fraction unbound came out at 0.17 in data set [11] and 0.07 in data set [13]. Moreover, the Papp at 0.5 h, 2 µM in data set [12] was 2 ×10⁻⁶ cm/s.

Take `COc1cc(C(=O)N2CCC3(CC2)CC(=O)c2c(cnn2C(C)C)C3)cc(-c2ccc(C(=O)O)cc2)n1` [CLESACOSTAT]: the hepatocyte CLint in data set [1] was under 3 µL/min/1e6 cells. The Vd in data set [2] was determined as 7.2 L/kg. Also, the IC50 in data set [4] is 33 nM; in data set [15], over 20000 nM; in [16], over 20000 nM; in data set [9] it was 26 nM; in data set [19], over 50000 nM; in [23] it was 8.66 nM. Further, the half-life in data set [5] was 8.6 h. Also, the fraction unbound in data set [14] turned out to be 0.00956; in [17], 0.006; in data set [11] it was 0.0392; in data set [13] it was 0.066. Besides, the clearance in data set [7] is 16 mL/min/kg. In [8], this molecule returned an area under the curve AUC(0-t) of 965 ng·h/mL. The solubility thermodynamic at 24 h in [18] is 36 µM (≈ 18.1 µg/mL). The inhibition in vivo at 300 mg/kg in data set [20] amounted to 82%. For the same molecule, the Activity result in data set [21] and in [24] was “Non-Toxic” each time. Besides, in data set [22], the uptake ratio at 1 µM amounted to 7. Further, the logD at 1 h in data set [10] came to 1.1. Further, in data set [12], the apparent permeability coefficient (Papp) at 0.5 h, 2 µM worked out at 14 ×10⁻⁶ cm/s.

The values above are taken from ChEMBL document CHEMBL4665761, “Optimizing the Benefit/Risk of Acetyl-CoA Carboxylase Inhibitors through Liver Targeting” (J Med Chem, 2020).
